The record followed here is ChEMBL document CHEMBL1137693, “Antiamoebic coumarins from the root bark of Adina cordifolia and their new thiosemicarbazone derivatives” (Eur J Med Chem, 2009).

The data set in a line: Cytotoxicity against rat H9c2 cells assessed as cell viability at 3.125 to 200 ug/ml after 48 hrs by MTT assay. The class given is cell-based. As to conditions: read-out: Activity. The method, boiled down:
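Rat H9c2 cardiac myoblasts maintained in high-glucose DMEM with 10% heat-inactivated FBS and antibiotics at 37 °C, 5% CO₂. Subconfluent cells exposed 48 h to 3.125–200 μg/ml. MTT (5 mg/ml) added for 45 min at 37 °C; formazan dissolved in acid isopropanol, absorbance read at 570 nm (reference 655 nm). Viability relative to untreated controls; triplicate.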

As for `C/C(=N\NC(=S)N1CCC(Cc2ccccc2)CC1)c1c(O)ccc2ccc(=O)oc12`, the viability at 48 h is over 80%.
In the case of `C/C(=N\NC(=S)NCc1ccccc1)c1c(O)ccc2ccc(=O)oc12`, the viability at 48 h is over 80%.
The result for `C/C(=N\NC(=S)NC12CC3CC(CC(C3)C1)C2)c1c(O)ccc2ccc(=O)oc12` reads over 80%.
